Source: ChEMBL document CHEMBL3259739, “Synthesis and structure-activity relationship of trisubstituted thiazoles as Cdc7 kinase inhibitors” (Eur J Med Chem, 2014)
Activity calls are given as the source filed them.

Tests used:
[1] = target: T1, CDC7/DBF4 (Cell division cycle 7-related protein kinase/Activator of S phase kinase) (Homo sapiens) (UniProt Q9UBU7+O00311); assay: Competitive inhibition of Cdc7/Dbf4 (unknown origin) using ATP as substrate by Michaelis-Menton/double-reciprocal plot analysis; assay type: protein-complex assay
In short: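 AlphaScreen with 6 nM Cdc7/Dbf4 and 10 nM biotinylated His/avitag MCM2 (aa1-467) substrate. Phospho-Ser53 MCM2 detected with antibody-bound Protein A acceptor and streptavidin donor beads. Rates fitted by Michaelis–Menten and double-reciprocal plots.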

[2] = target: T2, CDC7/DBF4 (Cell division cycle 7-related protein kinase/Activator of S phase kinase) (Homo sapiens, UniProt O00311); assay: Inhibition of Cdc7/Dbf4 (unknown origin) using 1.5 uM of ATP as substrate by AlphaScreen assay; assay type: protein-complex assay
In short: (§1)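 Mechanism-of-action AlphaScreen run with 6 nM Cdc7/Dbf4 and 10 nM biotinylated MCM2 substrate. […] Reaction time was 2 h. Phospho-Ser53 MCM2 was read by antibody-bound acceptor beads with streptavidin donor beads. Rates and Ki were fitted to a competitive inhibition model.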

[3] = target: T2, CDC7/DBF4 (Cell division cycle 7-related protein kinase/Activator of S phase kinase); assay: Inhibition of Cdc7/Dbf4 (unknown origin) using 0.75 uM of ATP as substrate by AlphaScreen assay; assay type: protein-complex assay; in short: as §1
[4] = target: T2, CDC7/DBF4 (Cell division cycle 7-related protein kinase/Activator of S phase kinase); assay: Inhibition of Cdc7/Dbf4 (unknown origin) using 0.375 uM of ATP as substrate by AlphaScreen assay; assay type: protein-complex assay; in short: as §1
[5] = target: T2, CDC7/DBF4 (Cell division cycle 7-related protein kinase/Activator of S phase kinase); assay: Inhibition of Cdc7/Dbf4 (unknown origin) using 0.188 uM of ATP as substrate by AlphaScreen assay; assay type: protein-complex assay; in short: as §1
[6] = target: T2, CDC7/DBF4 (Cell division cycle 7-related protein kinase/Activator of S phase kinase); assay: (§2) Inhibition of Cdc7/Dbf4 in human HCT116 cells assessed as reduction of MCM2 phosphorylation after 14 hrs; assay type: cell-based, HCT-116
In short: (§3)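 HCT-116 cells were exposed to inhibitor across a 22-point dose response for 14 h. They were then immunostained for phospho-serine MCM2 using an Alexa Fluor 488 secondary, with a Hoechst nuclear counterstain. The percentage of cells with phospho-MCM2 signal above a threshold was scored by high-content imaging, and IC50 values were derived from that.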

[7] = Intrinsic clearance in mouse liver microsomes at 1 uM after 30 mins by reverse phase HPLC analysis in presence of NADPH; assay type: ADME; conditions: read-out: CLH
In short: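 Reactions were stopped with MeCN after 0 or 30 min. Samples were analysed by reverse-phase HPLC–tandem MS to give intrinsic clearance (µl/min/mg).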

[8] = target: Cyclin-dependent kinase 1/cyclin B1 (Homo sapiens, UniProt P06493); assay: Inhibition of CDK1/Cyclin-B (unknown origin) by homogeneous time-resolved fluorescence assay; assay type: protein-complex assay
In short: (§4)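 Counter-screens by HTRF kinase assays: CDK1/Cyclin B and CDK4/Cyclin D1 in HTRF format, CDK9/Cyclin T1 with a 4eBP1 ULight substrate, and the CK2 tetramer with a TopoII ULight substrate.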

CDK9/cyclin T1 = CDK9/cyclin T1 (Homo sapiens, UniProt P50750); assay: Inhibition of CDK9/Cyclin-T1 (unknown origin) by homogeneous time-resolved fluorescence assay; assay type: protein-complex assay; in short: as §4
Casein kinase II = Casein kinase II (Homo sapiens, UniProt P19784+P67870+P68400); assay: Inhibition of CK2 (unknown origin) by homogeneous time-resolved fluorescence assay; assay type: protein-complex assay; in short: as §4
[9] = target: Casein kinase I isoform alpha (Homo sapiens, UniProt P48729); assay: Inhibition of CK1alpha (unknown origin) by TR-FRET assay
In short: (§5)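 CK1 isoform inhibition measured in Lance TR-FRET kinase assays, reported as IC50.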

[10] = target: Casein kinase I isoform delta (Homo sapiens, UniProt P48730); assay: Inhibition of CK1delta (unknown origin) by TR-FRET assay; in short: as §5
HCT-116 [11] = assay: Inhibition of DNA synthesis in human HCT116 cells after 2 days by BrdU incorporation assay; assay type: functional, cell-based; conditions: HCT-116, 48 h
HCT-116 [12] = assay: Cytotoxicity against human HCT116 cells assessed as cell viability after 2 days by Cell Titer-glo assay; assay type: functional, cell-based; conditions: HCT-116, 48 h
HCT-116 [13] = assay: Induction of apoptosis in human HCT116 cells assessed as activation of caspase 3/7; assay type: functional, cell-based
[14] = target: T1, CDC7/DBF4 (Cell division cycle 7-related protein kinase/Activator of S phase kinase) (Homo sapiens); assay: as §2; assay type: cell-based; conditions: HCT-116; in short: as §3
HCT-116 [15] = assay: Cell cycle arrest in human HCT116 cells assessed as DNA accumulation at S/G2/M phase at 0.31 to 10 uM after 3 days using propidium iodide/RNase staining by flow cytometry; assay type: functional, cell-based
In short: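 HCT-116 cells exposed to inhibitor for 3 d at the indicated concentrations. Cells harvested with Cell Stripper buffer, fixed in 70% ethanol, stained with propidium iodide/RNase, and DNA content analysed by flow cytometry.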

HCT-116 [16] = assay: Induction of aberrant mitosis in human HCT116 cells at 1.25 uM after 72 hrs […]; assay type: functional, cell-based
[17] = target: T2, CDC7/DBF4 (Cell division cycle 7-related protein kinase/Activator of S phase kinase); assay: Inhibition of Cdc7/Dbf4 (unknown origin) using 9 uM of ATP as substrate by AlphaScreen assay; assay type: protein-complex assay
[18] = target: T2, CDC7/DBF4 (Cell division cycle 7-related protein kinase/Activator of S phase kinase); assay: Inhibition of Cdc7/Dbf4 (unknown origin) using 1 uM of ATP as substrate by AlphaScreen assay; assay type: protein-complex assay
[19] = target: T2, CDC7/DBF4 (Cell division cycle 7-related protein kinase/Activator of S phase kinase); assay: Inhibition of Cdc7/Dbf4 (unknown origin) using 0.111 uM of ATP as substrate by AlphaScreen assay; assay type: protein-complex assay
[20] = Fraction unbound in mouse plasma; assay type: ADME, cell-free
[21] = AUC (0 to infinity) in Sprague-Dawley rat at 2 mg/kg, iv; assay type: ADME, organism-based; design: time infinity, dose 2 mg/kg, route intravenous; conditions: plasma
[22] = Half life in Sprague-Dawley rat at 2 mg/kg, iv; assay type: ADME, organism-based; design: dose 2 mg/kg, route intravenous; conditions: in vivo
[23] = Volume of distribution at steady state in Sprague-Dawley rat at 2 mg/kg, iv; assay type: ADME, organism-based; design: dose 2 mg/kg, route intravenous; conditions: in vivo, read-out: Vdss
[24] = Apparent oral clearance in Sprague-Dawley rat at 5 mg/kg, po; assay type: ADME, organism-based; design: dose 5 mg/kg, route oral; conditions: in vivo
[25] = Terminal half life in Sprague-Dawley rat at 5 mg/kg, po; assay type: ADME, organism-based; design: dose 5 mg/kg, route oral; conditions: in vivo, read-out: beta t1/2 (converted)
In short: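 Male Sprague-Dawley rats given 5 mg/kg orally in 2% HPMC, 1% Tween80, pH2 (an iv arm received 2 mg/kg in DMSO). Plasma was sampled from 0.25 to 24 h and analyzed by LC/MS.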

Mus musculus [26] = assay: Inhibition of Cdc7/Dbf4 in NCR nude mouse xenografted with human HCT116 cells assessed as reduction of phosphorylated MCM2 level in tumor at 50 mg/kg, iv after 3 hrs; assay type: functional; conditions: HCT-116, 3 h
In short: (§6)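 Female athymic NCR/nu mice, 4–6 weeks old, bearing subcutaneous HCT-116 xenografts (5 × 10^6 cells in Matrigel) grown to about 250 mm3. Single iv dose formulated in 20% HPbCD, 1% HPMC, 1% PluronicF68, pH7 at 10 mg/ml; three mice per group. Tumors were homogenized in Tris lysis buffer with protease and phosphatase inhibitors. MSD capture with total MCM2 antibody, then phospho-Ser53 or total MCM2 detection by chemiluminescence; inhibition taken from the phospho/total ratio.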

Mus musculus [27] = assay: Inhibition of Cdc7/Dbf4 in NCR nude mouse xenografted with human HCT116 cells assessed as reduction of phosphorylated MCM2 level in tumor at 50 mg/kg, iv after 16 hrs; assay type: functional, organism-based; design: dose 50 mg/kg; conditions: HCT-116; in short: as §6
Plasma = assay: Unbound plasma concentration in NCR nude mouse xenografted with human HCT116 cells at 150 mg/kg, iv after 1 hr; assay type: ADME, organism-based, HCT-116; design: dose 150 mg/kg, route intravenous; conditions: in vivo
In short: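 HCT-116 xenograft NCR/nu mice (three per group) were given a single iv dose in 20% HPbCD, 1% HPMC, 1% PluronicF68, pH7 at 10 mg/ml. Plasma collected at the time points was measured by LC/MS. Values were converted to unbound concentrations using percent plasma protein binding in mouse serum.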

With CCOC(=O)c1sc(-c2ccncc2)nc1O the inhibition [1] was “Active”, the IC50 [2] was 318 nM and the IC50 [3] was 316 nM. It also gave an IC50 [4] of 546 nM and an IC50 [5] of 547 nM.

For COc1ccc(-c2nc(-c3ccnc(N)n3)sc2C(N)=O)c(Cl)c1, the IC50 [6] was 862 nM, the microsomal CLint at 1 µM [7] was 155 µL/min/mg and the IC50 [8] was greater than 50000 nM. The IC50 (CDK9/cyclin T1) was 729 nM, the IC50 (Casein kinase II) was 65000 nM and the IC50 [9] was 545 nM. The IC50 [10] was 104 nM, the IC50 (HCT-116 [11]) was 6900 nM and the IC50 (HCT-116 [12]) was 4600 nM. The IC50 (HCT-116 [13]) was greater than 50000 nM.

NC(=O)c1sc(-c2ccnc(N)n2)nc1-c1ccc(Cl)cc1Cl gave an IC90 [14] of 6370 nM, an IC50 [6] of 501 nM and a microsomal CLint at 1 µM [7] of 57 µL/min/mg. For the same compound, the IC50 [8] was greater than 50000 nM, the IC50 (CDK9/cyclin T1) was 749 nM and the IC50 (Casein kinase II) was 29100 nM. The IC50 [9] was 694 nM, the IC50 [10] was 84 nM and the IC50 (HCT-116 [11]) was 2600 nM. For the same compound, the IC50 (HCT-116 [12]) was 4200 nM, the Activity (HCT-116 [15]) was “Active” and the IC50 (HCT-116 [13]) was greater than 50000 nM. The Activity (HCT-116 [16]) was “Active”, the IC50 [17] was 18 nM and the IC50 [18] was 10 nM. It also gave an IC50 [19] of 29 nM, a fraction unbound [20] of 0.09 and an AUC(0-inf) [21] of 521 ng·h/mL. The half-life [22] was 6.56 h, the Vd [23] was 4.43 L/kg and the CL/F [24] was 1050 mL/min/kg. The half-life [25] was 3.73 h, the inhibition in vivo at 50 mg/kg (Mus musculus [26]) was 39% and the inhibition (Mus musculus [27]) was “inactive”. For the same compound, the “Cp(f)” value (Plasma) was 5 µM.
